From ChEMBL document CHEMBL1671615 (Antimicrob Agents Chemother, 2008)

Columns and labels:
[1] = Plasma concentration in BALB/c mouse at 4 to 5 mg/kg administered as inhalable bolus dose by HPLC; assay type: ADME, organism-based; parameters: dose 4-5 mg/kg; conditions: inhaled or intranasal
In short: (§1)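 BALB/c mice (25–30 g, either sex, groups of 4) given 100 μg drug by dry-powder inhalation of spray-dried polylactide microparticles (~10 mg charged, fluidized by 30 actuations over 30 s, nose-only). Noncompartmental extravascular-bolus fit; mean ± SD.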

Serum [2] = assay: AUC (OBS) in BALB/c mouse serum at 4 to 5 mg/kg, iv administered as single bolus dose by HPLC; assay type: ADME, organism-based; parameters: dose 4-5 mg/kg, route intravenous; conditions: in vivo
Mus musculus [3] = assay: (§2) Clearance in BALB/c mouse at 4 to 5 mg/kg administered as inhalable bolus dose by HPLC; assay type: ADME, organism-based; parameters: dose 4-5 mg/kg; conditions: in vivo, inhaled_or_intranasal; in short: as §1
[4] = Cmax in 10^6 mouse alveolar macrophages at 4 to 5 mg/kg, iv measured after 4 hrs by HPLC; assay type: ADME, organism-based, BALB/c, Macrophage; parameters: dose 4-5 mg/kg, route intravenous; conditions: in vivo
In short: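 After a 100 μg i.v. caudal-vein dose, four mice per time point underwent bronchoalveolar lavage with chilled saline plus 0.5 mM EDTA. Macrophages in the lavage were counted by hemocytometer and lysed, and drug was quantified by HPLC-UV per 10⁶ cells.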

[5] = Elimination rate constant in human THP1 cells at 3 ug/ml administered as microparticles after 10 mins by HPLC; assay type: ADME, cell-based; conditions: THP-1 cells
In short: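 THP-1 cells (10⁶/well) were differentiated with PMA for 14 h, washed, and rested 10 h. Microparticles (12 μg/ml, drug-equivalent 3 μg/ml) were added for 2 h, then washed out. Duplicate wells were lysed by freeze-thaw at serial times and analyzed by HPLC. A one-compartment model with no lag and first-order elimination was fitted.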

[6] = Cmax in 10^6 mouse alveolar macrophages at 4 to 5 mg/kg administered as inhalable dose measured 6 hrs postinhalation by HPLC; assay type: ADME, organism-based, Macrophage; parameters: dose 4-5 mg/kg; conditions: in vivo, inhaled_or_intranasal
In short: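 Mice inhaled 100 μg drug as dry-powder microparticles. Four animals per time point were anesthetized, and lungs were lavaged with chilled saline containing 0.5 mM EDTA. Recovered alveolar macrophages were counted by hemocytometer and extracted. Drug was measured by HPLC-UV and expressed per 10⁶ cells.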

Mus musculus [7] = assay: Volume of distribution in BALB/c mouse at 4 to 5 mg/kg, iv administered as single bolus dose by HPLC; assay type: ADME, organism-based; parameters: dose 4-5 mg/kg, route intravenous; conditions: in vivo
[8] = Elimination rate constant in human THP1 cells at 3 ug/ml after 10 mins by HPLC; assay type: ADME, cell-based; conditions: THP-1 cells
[9] = Plasma concentration in BALB/c mouse at 4 to 5 mg/kg, iv administered as single bolus dose by HPLC; assay type: ADME, organism-based; parameters: dose 4-5 mg/kg, route intravenous
Mus musculus [10] = assay: Volume of distribution in BALB/c mouse at 4 to 5 mg/kg administered as inhalable bolus dose by HPLC; assay type: ADME, organism-based; parameters: dose 4-5 mg/kg; conditions: in vivo, inhaled_or_intranasal; in short: as §1
[11] = Clearance in BALB/c mouse at 4 to 5 mg/kg, iv administered as single bolus dose by HPLC; assay type: ADME, organism-based; parameters: dose 4-5 mg/kg, route intravenous; conditions: in vivo
Serum [12] = assay: AUC (OBS) in BALB/c mouse serum at 4 to 5 mg/kg administered as inhalable bolus dose by HPLC; assay type: ADME, organism-based; parameters: dose 4-5 mg/kg; conditions: in vivo, inhaled_or_intranasal; in short: as §1
[13] = as §2; assay type: ADME, organism-based; parameters: dose 4-5 mg/kg; conditions: BALB/c, in vivo, inhaled or intranasal; in short: as §1
[14] = Half life in BALB/c mouse serum at 4 to 5 mg/kg administered as inhalable bolus dose by HPLC; assay type: ADME, organism-based; parameters: dose 4-5 mg/kg; conditions: inhaled or intranasal; in short: as §1
[15] = Half life in BALB/c mouse serum at 4 to 5 mg/kg, iv administered as single bolus dose by HPLC; assay type: ADME, organism-based; parameters: dose 4-5 mg/kg, route intravenous

Compound	Cmax [1]	AUC (Serum [2])	CL (Mus musculus [3])	Cmax [4]	k el at 10 min, 3 ug/ml [5]	Cmax [6]	Vz (Mus musculus [7])	k el at 10 min, 3 ug/ml [8]	Cmax [9]	Vz (Mus musculus [10])	clearance [11]	AUC (Serum [12])	CL/F [13]	half-life [14]	half-life [15]
NNC(=O)c1ccncc1 [ISONIAZID]	2370 ng/mL	16.64 µg/mL/h	63.9 mL/h	0.29 µg	0.000102 s⁻¹	0.56 µg	41.34 mL	9.44e-06 s⁻¹	3240 ng/mL	1670 mL	0.0738 mL/min	55.34 µg/mL/h			
CO[C@H]1/C=C/O[C@@]2(C)Oc3c(C)c(O)c4c(c3C2=O)C2=NC3(CCN(CC(C)C)CC3)NC2=C(NC(=O)/C(C)=C\C=C\[C@H](C)[C@H](O)[C@@H](C)[C@@H](O)[C@@H](C)[C@H](OC(C)=O)[C@@H]1C)C4=O [RIFABUTIN]	1590 ng/mL	90.82 µg/mL/h		0.32 µg	1.67e-05 s⁻¹	1.65 µg	29.52 mL	1.39e-06 s⁻¹	3470 ng/mL	2308.84 mL	0.017 mL/min	109.35 µg/mL/h	0.195 mL/min	119 h	20.2 h
